Measured values published in ChEMBL document CHEMBL3046780, “Syntheses and herbicidal activity of new triazolopyrimidine-2-sulfonamides as acetohydroxyacid synthase inhibitor” (Bioorg Med Chem, 2010).
pKi: −log10 of the molar value.

Key:
[1] = test system: Polygonum humifusum; experiment: Post-emergence herbicidal activity against Polygonum humifusum assessed as growth inhibition at 75 g ai/ha measured 15 days post compound treatment under green house conditions; format: functional; details: 360 h, read-out: GI
Procedure, shortened: (§1)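 Compounds formulated as 100 g/L emulsifiable concentrate (DMF solvent, Tween-80 emulsifier), diluted with water, sprayed post-emergence on pot-grown weeds in clay soil (pH 6.5, 1.6% organic matter). Seeds sown 1-3 cm deep, grown at 15-30 °C. Dicots were treated at the 2-leaf stage and monocots at the 1-leaf stage. Untreated and DMF-treated controls were included. Injury was rated visually 15 days after treatment.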

[2] = test system: Polygonum humifusum; experiment: Post-emergence herbicidal activity against Polygonum humifusum assessed as growth inhibition at 37.5 g ai/ha measured 15 days post compound treatment under green house conditions; format: functional; details: 360 h, read-out: GI; procedure, shortened: as §1
[3] = test system: Galium aparine; experiment: Post-emergence herbicidal activity against Galium aparine assessed as growth inhibition at 75 g ai/ha measured 15 days post compound treatment under green house conditions; format: functional; details: 360 h, read-out: GI; procedure, shortened: as §1
[4] = test system: Galium aparine; experiment: Post-emergence herbicidal activity against Galium aparine assessed as growth inhibition at 150 g ai/ha measured 15 days post compound treatment under green house conditions; format: functional; details: 360 h, read-out: GI; procedure, shortened: as §1
[5] = test system: Galium aparine; experiment: Post-emergence herbicidal activity against Galium aparine assessed as growth inhibition at 37.5 g ai/ha measured 15 days post compound treatment under green house conditions; format: functional; details: 360 h, read-out: GI; procedure, shortened: as §1
[6] = test system: Eclipta prostrata; experiment: Post-emergence herbicidal activity against Eclipta prostrata assessed as growth inhibition at 150 g ai/ha measured 15 days post compound treatment under green house conditions; format: functional; details: 360 h, read-out: GI; procedure, shortened: as §1
[7] = test system: Amaranthus retroflexus; experiment: Post-emergence herbicidal activity against Amaranthus retroflexus assessed as growth inhibition at 150 g ai/ha measured 15 days post compound treatment under green house conditions; format: functional; details: 360 h, read-out: GI; procedure, shortened: as §1
[8] = test system: Brassica juncea; experiment: Post-emergence herbicidal activity against Brassica juncea assessed as growth inhibition at 150 g ai/ha measured 15 days post compound treatment under green house conditions; format: functional; details: 360 h, read-out: GI; procedure, shortened: as §1
[9] = test system: Poa annua; experiment: Post-emergence herbicidal activity against Poa annua assessed as growth inhibition at 150 g ai/ha measured 15 days post compound treatment under green house conditions; format: functional; details: 360 h, read-out: GI; procedure, shortened: as §1
[10] = test system: Digitaria sanguinalis; experiment: Post-emergence herbicidal activity against Digitaria sanguinalis (hairy crabgrass) assessed as growth inhibition at 150 g ai/ha measured 15 days post compound treatment under green house conditions; format: functional; details: 360 h, read-out: GI; procedure, shortened: as §1
[11] = test system: Echinochloa crus-galli; experiment: Post-emergence herbicidal activity against Echinochloa crus-galli (barnyard grass) assessed as growth inhibition at 150 g ai/ha measured 15 days post compound treatment under green house conditions; format: functional; details: 360 h, read-out: GI; procedure, shortened: as §1
[12] = test system: Chenopodium album; experiment: Post-emergence herbicidal activity against Chenopodium album assessed as growth inhibition at 37.5 g ai/ha measured 15 days post compound treatment under green house conditions; format: functional; details: 360 h, read-out: GI; procedure, shortened: as §1
[13] = test system: Cyperus iria; experiment: Post-emergence herbicidal activity against Cyperus iria assessed as growth inhibition at 150 g ai/ha measured 15 days post compound treatment under green house conditions; format: functional; details: 360 h, read-out: GI; procedure, shortened: as §1
[14] = test system: Cyperus iria; experiment: Post-emergence herbicidal activity against Cyperus iria assessed as growth inhibition at 75 g ai/ha measured 15 days post compound treatment under green house conditions; format: functional; details: 360 h, read-out: GI; procedure, shortened: as §1
[15] = test system: Cyperus iria; experiment: Post-emergence herbicidal activity against Cyperus iria assessed as growth inhibition at 37.5 g ai/ha measured 15 days post compound treatment under green house conditions; format: functional; details: 360 h, read-out: GI; procedure, shortened: as §1
[16] = test system: Cerastium arvense; experiment: Post-emergence herbicidal activity against Cerastium arvense assessed as growth inhibition at 150 g ai/ha measured 15 days post compound treatment under green house conditions; format: functional; details: 360 h, read-out: GI; procedure, shortened: as §1
[17] = test system: Cerastium arvense; experiment: Post-emergence herbicidal activity against Cerastium arvense assessed as growth inhibition at 75 g ai/ha measured 15 days post compound treatment under green house conditions; format: functional; details: 360 h, read-out: GI; procedure, shortened: as §1
[18] = test system: Cerastium arvense; experiment: Post-emergence herbicidal activity against Cerastium arvense assessed as growth inhibition at 37.5 g ai/ha measured 15 days post compound treatment under green house conditions; format: functional; details: 360 h, read-out: GI; procedure, shortened: as §1
[19] = test system: Polygonum humifusum; experiment: Post-emergence herbicidal activity against Polygonum humifusum assessed as growth inhibition at 150 g ai/ha measured 15 days post compound treatment under green house conditions; format: functional; details: 360 h, read-out: GI; procedure, shortened: as §1
[20] = test system: Eclipta prostrata; experiment: Post-emergence herbicidal activity against Eclipta prostrata assessed as growth inhibition at 75 g ai/ha measured 15 days post compound treatment under green house conditions; format: functional; details: 360 h, read-out: GI; procedure, shortened: as §1
[21] = test system: Eclipta prostrata; experiment: Post-emergence herbicidal activity against Eclipta prostrata assessed as growth inhibition at 37.5 g ai/ha measured 15 days post compound treatment under green house conditions; format: functional; details: 360 h, read-out: GI; procedure, shortened: as §1
[22] = test system: Rumex acetosa; experiment: Post-emergence herbicidal activity against Rumex acetosa assessed as growth inhibition at 150 g ai/ha measured 15 days post compound treatment under green house conditions; format: functional; details: 360 h, read-out: GI; procedure, shortened: as §1
[23] = test system: Rumex acetosa; experiment: Post-emergence herbicidal activity against Rumex acetosa assessed as growth inhibition at 75 g ai/ha measured 15 days post compound treatment under green house conditions; format: functional; details: 360 h, read-out: GI; procedure, shortened: as §1
[24] = test system: Rumex acetosa; experiment: Post-emergence herbicidal activity against Rumex acetosa assessed as growth inhibition at 37.5 g ai/ha measured 15 days post compound treatment under green house conditions; format: functional; details: 360 h, read-out: GI; procedure, shortened: as §1
[25] = test system: Amaranthus retroflexus; experiment: Post-emergence herbicidal activity against Amaranthus retroflexus assessed as growth inhibition at 75 g ai/ha measured 15 days post compound treatment under green house conditions; format: functional; details: 360 h, read-out: GI; procedure, shortened: as §1
[26] = test system: Amaranthus retroflexus; experiment: Post-emergence herbicidal activity against Amaranthus retroflexus assessed as growth inhibition at 37.5 g ai/ha measured 15 days post compound treatment under green house conditions; format: functional; details: 360 h, read-out: GI; procedure, shortened: as §1
[27] = test system: Chenopodium album; experiment: Post-emergence herbicidal activity against Chenopodium album assessed as growth inhibition at 150 g ai/ha measured 15 days post compound treatment under green house conditions; format: functional; details: 360 h, read-out: GI; procedure, shortened: as §1
[28] = test system: Chenopodium album; experiment: Post-emergence herbicidal activity against Chenopodium album assessed as growth inhibition at 75 g ai/ha measured 15 days post compound treatment under green house conditions; format: functional; details: 360 h, read-out: GI; procedure, shortened: as §1
[29] = target: T1, Acetolactate synthase, chloroplastic (Arabidopsis thaliana, UniProt P17597)
T1 sequence (P17597 whole entry): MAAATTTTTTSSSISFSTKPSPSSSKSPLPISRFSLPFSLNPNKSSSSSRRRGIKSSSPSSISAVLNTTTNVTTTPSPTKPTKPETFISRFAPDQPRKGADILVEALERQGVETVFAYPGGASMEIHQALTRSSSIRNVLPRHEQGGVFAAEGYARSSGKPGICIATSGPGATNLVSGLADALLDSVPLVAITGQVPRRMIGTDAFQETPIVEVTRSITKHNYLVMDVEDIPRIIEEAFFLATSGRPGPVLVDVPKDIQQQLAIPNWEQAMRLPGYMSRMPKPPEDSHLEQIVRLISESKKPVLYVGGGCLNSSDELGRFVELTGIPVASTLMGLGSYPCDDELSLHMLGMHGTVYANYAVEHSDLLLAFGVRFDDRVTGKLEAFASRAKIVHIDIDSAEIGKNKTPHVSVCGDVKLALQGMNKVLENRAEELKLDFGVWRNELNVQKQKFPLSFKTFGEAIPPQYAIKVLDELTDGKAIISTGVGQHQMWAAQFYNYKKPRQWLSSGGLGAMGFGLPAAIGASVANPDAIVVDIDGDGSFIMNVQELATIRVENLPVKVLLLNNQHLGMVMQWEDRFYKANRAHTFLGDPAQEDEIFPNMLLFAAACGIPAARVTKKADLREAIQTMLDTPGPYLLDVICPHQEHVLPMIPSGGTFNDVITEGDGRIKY

| SMILES | inhibition of growth at 75 g/ha [1] | inhibition of growth at 37.5 g/ha [2] | inhibition of growth at 75 g/ha [3] | inhibition of growth at 150 g/ha [4] | inhibition of growth at 37.5 g/ha [5] | inhibition of growth at 150 g/ha [6] | inhibition of growth at 150 g/ha [7] | inhibition of growth at 150 g/ha [8] | inhibition of growth at 150 g/ha [9] | inhibition of growth at 150 g/ha [10] | inhibition of growth at 150 g/ha [11] | inhibition of growth at 37.5 g/ha [12] | inhibition of growth at 150 g/ha [13] | inhibition of growth at 75 g/ha [14] | inhibition of growth at 37.5 g/ha [15] | inhibition of growth at 150 g/ha [16] | inhibition of growth at 75 g/ha [17] | inhibition of growth at 37.5 g/ha [18] | inhibition of growth at 150 g/ha [19] | inhibition of growth at 75 g/ha [20] | other results |
| --- | --- | --- | --- | --- | --- | --- | --- | --- | --- | --- | --- | --- | --- | --- | --- | --- | --- | --- | --- | --- | --- |
| Cc1ccn2nc(S(=O)(=O)Nc3c(F)cccc3F)nc2n1 | ≥ 90% | ≥ 80% | 50% | ≥ 80% | 50% | ≥ 90% | ≥ 90% | ≥ 90% | 50% | ≥ 80% | 50% | 50% | 50% | 50% | 50% | ≥ 90% | ≥ 90% | ≥ 90% | ≥ 90% | ≥ 90% | inhibition of growth at 37.5 g/ha [21]: ≥ 90%; inhibition of growth at 150 g/ha [22]: ≥ 80%; inhibition of growth at 75 g/ha [23]: 50%; inhibition of growth at 37.5 g/ha [24]: 50%; inhibition of growth at 75 g/ha [25]: ≥ 90%; inhibition of growth at 37.5 g/ha [26]: ≥ 90%; inhibition of growth at 150 g/ha [27]: ≥ 90%; inhibition of growth at 75 g/ha [28]: ≥ 90%; pKi [29]: 6.44 |
| Cc1nc(C(F)(F)F)cc2nc(S(=O)(=O)Nc3c(F)cccc3F)nn12 | < 50% | < 50% | ≥ 80% | ≥ 80% | 50% | ≥ 80% | < 50% | ≥ 80% | < 50% | < 50% | < 50% | ≥ 80% | < 50% | < 50% | < 50% | 50% | 50% | 50% | 50% | ≥ 80% | inhibition of growth at 37.5 g/ha [21]: 50%; inhibition of growth at 150 g/ha [22]: 50%; inhibition of growth at 75 g/ha [23]: 50%; inhibition of growth at 37.5 g/ha [24]: 50%; inhibition of growth at 75 g/ha [25]: < 50%; inhibition of growth at 37.5 g/ha [26]: < 50%; inhibition of growth at 150 g/ha [27]: ≥ 90%; inhibition of growth at 75 g/ha [28]: ≥ 80%; pKi [29]: 4.15 |
| COC(=O)c1cccc(Cl)c1NS(=O)(=O)c1nc2c(Cl)c(C)nc(C)n2n1 | 50% | 50% | ≥ 80% | ≥ 80% | ≥ 80% | ≥ 50% | 50% | ≥ 90% | < 50% | < 50% | < 50% | ≥ 80% | 50% | 50% | 50% | 50% | 50% | < 50% | 50% | 50% | inhibition of growth at 37.5 g/ha [21]: 50%; inhibition of growth at 150 g/ha [22]: 50%; inhibition of growth at 75 g/ha [23]: 50%; inhibition of growth at 37.5 g/ha [24]: 50%; inhibition of growth at 75 g/ha [25]: 50%; inhibition of growth at 37.5 g/ha [26]: 50%; inhibition of growth at 150 g/ha [27]: ≥ 80%; inhibition of growth at 75 g/ha [28]: ≥ 80% |
| Cc1nc(C(F)(F)F)cc2nc(S(=O)(=O)Nc3c(Cl)cccc3Cl)nn12 | ≥ 80% | 50% | ≥ 80% | ≥ 80% | 50% | ≥ 90% | < 50% | ≥ 90% | < 50% | < 50% | < 50% | ≥ 80% | 50% | 50% | 50% | 50% | 50% | < 50% | ≥ 80% | 50% | inhibition of growth at 37.5 g/ha [21]: 50%; inhibition of growth at 150 g/ha [22]: ≥ 80%; inhibition of growth at 75 g/ha [23]: ≥ 80%; inhibition of growth at 37.5 g/ha [24]: ≥ 80%; inhibition of growth at 75 g/ha [25]: < 50%; inhibition of growth at 37.5 g/ha [26]: < 50%; inhibition of growth at 150 g/ha [27]: ≥ 90%; inhibition of growth at 75 g/ha [28]: ≥ 80%; pKi [29]: 5.30 |
